pIC50: −log10 of the molar value. The source made the active and inactive calls. No cut-off for these calls is given here. A value given as a limit tells only on which side of the number the result lay.

Data set [1] addresses Potassium voltage-gated channel subfamily A member 5 (Homo sapiens, UniProt P22460). Nature of the data set: Antagonist activity at human Kv1.5 channel expressed in CHO cell membrane by HT clamp assay. It is filed as functional, cell-based. Summed up: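 IC50 from 10-point concentration-response curves by HT-clamp voltage clamp, 3-4 cells per point. A reference Kv1.5 antagonist was run as positive control.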

Data set [2] deals with Voltage-gated inwardly rectifying potassium channel KCNH2 (Homo sapiens, UniProt Q12809). Nature of the data set: Binding affinity to hERG potassium channel. On the technique in general: Block of hERG is tested as a sign of cardiac risk.
For data set [3], the species on record is Rattus norvegicus. Nature of the data set: Increase in atrial refractory period in surgically instrumented rat electrophysiology model. Format: functional, organism-based. Conditions: Cardiac atrium.
For data set [4], the species on record is Canis familiaris. Nature of the data set: Increase in atrial refractory period in dog electrophysiology model. Conditions: Canis lupus familiaris; Cardiac atrium. It is filed as functional, organism-based.
The species entered for data set [5] is Canis familiaris. Nature of the data set: Effect on ventricular refractory period in dog electrophysiology model. It is filed as functional, organism-based. The conditions noted are these: Canis lupus familiaris; Cardiac ventricle.
The species entered for data set [6] is Rattus norvegicus. Nature of the data set: Increase in atrial refractory period in surgically instrumented rat electrophysiology model. The conditions noted are these: Cardiac atrium.
Data set [7] is described as follows: Volume of distribution in rat. It is filed as ADME, organism-based. Conditions: in vivo, read-out: Vdss.
Data set [8] in a line: Clearance in rat. The conditions noted are these: in vivo. It is filed as ADME, organism-based.
Data set [9] in a line: Bioavailability in rat. It is filed as ADME, organism-based. Conditions: in vivo.
For data set [10], the species on record is Rattus norvegicus. In words: Increase in ventricular refractory period in surgically instrumented rat electrophysiology model. Format: functional, organism-based. The conditions noted are these: Cardiac ventricle.
For data set [11], the species on record is Rattus norvegicus. In words: Effect on AV node refractory period in surgically instrumented rat electrophysiology model at 35 uM. Format: functional, organism-based.
The species named for data set [12] is Rattus norvegicus. Nature of the data set: Increase in AV node refractory period in surgically instrumented rat electrophysiology model. It is filed as functional, organism-based.

Chain of Voltage-gated inwardly rectifying potassium channel KCNH2 (Q12809 whole entry): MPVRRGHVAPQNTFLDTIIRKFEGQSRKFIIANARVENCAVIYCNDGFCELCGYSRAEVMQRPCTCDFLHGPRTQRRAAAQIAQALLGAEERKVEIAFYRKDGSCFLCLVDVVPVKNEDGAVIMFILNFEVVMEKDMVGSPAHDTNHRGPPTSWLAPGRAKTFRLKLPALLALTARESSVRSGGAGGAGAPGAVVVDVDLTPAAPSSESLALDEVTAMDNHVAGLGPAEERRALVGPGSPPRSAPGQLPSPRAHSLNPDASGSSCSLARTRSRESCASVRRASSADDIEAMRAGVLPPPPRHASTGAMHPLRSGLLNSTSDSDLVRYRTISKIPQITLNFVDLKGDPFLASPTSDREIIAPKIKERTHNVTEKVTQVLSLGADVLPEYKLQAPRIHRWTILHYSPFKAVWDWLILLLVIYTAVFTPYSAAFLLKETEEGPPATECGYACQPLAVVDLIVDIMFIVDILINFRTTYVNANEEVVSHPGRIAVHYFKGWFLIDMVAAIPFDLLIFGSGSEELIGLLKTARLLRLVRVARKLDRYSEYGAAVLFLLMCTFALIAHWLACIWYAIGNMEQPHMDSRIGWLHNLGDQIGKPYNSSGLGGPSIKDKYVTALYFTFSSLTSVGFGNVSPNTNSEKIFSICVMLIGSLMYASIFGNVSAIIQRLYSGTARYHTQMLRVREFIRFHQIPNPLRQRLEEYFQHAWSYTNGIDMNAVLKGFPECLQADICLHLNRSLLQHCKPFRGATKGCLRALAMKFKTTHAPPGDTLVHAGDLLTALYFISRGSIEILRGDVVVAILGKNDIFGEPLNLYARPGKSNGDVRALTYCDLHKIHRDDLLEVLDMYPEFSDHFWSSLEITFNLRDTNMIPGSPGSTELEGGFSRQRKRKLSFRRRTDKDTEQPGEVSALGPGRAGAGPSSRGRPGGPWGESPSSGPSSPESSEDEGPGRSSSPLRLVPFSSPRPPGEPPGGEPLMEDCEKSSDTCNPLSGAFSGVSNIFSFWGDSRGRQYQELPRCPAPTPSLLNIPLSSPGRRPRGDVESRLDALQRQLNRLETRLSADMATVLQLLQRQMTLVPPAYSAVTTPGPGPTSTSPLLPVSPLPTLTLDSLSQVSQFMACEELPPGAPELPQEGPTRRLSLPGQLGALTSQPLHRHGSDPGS
Chain of Potassium voltage-gated channel subfamily A member 5 (P22460 whole entry): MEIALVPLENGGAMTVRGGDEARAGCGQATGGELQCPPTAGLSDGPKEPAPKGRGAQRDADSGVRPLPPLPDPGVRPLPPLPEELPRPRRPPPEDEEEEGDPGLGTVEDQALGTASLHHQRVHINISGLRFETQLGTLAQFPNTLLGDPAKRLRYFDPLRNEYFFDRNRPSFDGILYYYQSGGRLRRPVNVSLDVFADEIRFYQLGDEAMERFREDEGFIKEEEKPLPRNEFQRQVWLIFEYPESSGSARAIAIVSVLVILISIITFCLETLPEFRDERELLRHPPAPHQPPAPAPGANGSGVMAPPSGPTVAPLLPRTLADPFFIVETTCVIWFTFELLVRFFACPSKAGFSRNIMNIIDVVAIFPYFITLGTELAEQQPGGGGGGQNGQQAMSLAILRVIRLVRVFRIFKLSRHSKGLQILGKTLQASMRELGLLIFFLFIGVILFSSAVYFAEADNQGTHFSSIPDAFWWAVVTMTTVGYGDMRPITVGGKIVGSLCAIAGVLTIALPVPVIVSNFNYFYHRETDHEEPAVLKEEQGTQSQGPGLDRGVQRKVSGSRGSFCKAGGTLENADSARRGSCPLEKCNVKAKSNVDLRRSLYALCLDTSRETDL

As usually defined, the pIC50 is −log10 of the IC50, conventionally taken in molar units. Higher therefore signals a low IC50. Take `COc1ccc2c(=O)n(CC(O)CO)c(C#N)c(-c3cccc(C(F)(F)F)c3)c2c1` (centres undefined): the negative-log IC50 (pIC50) in data set [1] was 6.60.

Consider `COc1ccc2c(C(=O)NCCO)nc(C#N)c(-c3ccccc3)c2c1`, for which the pIC50 in data set [2] is < 4.52. In addition, the outcome in [3] and in [4] was Active. Also, in data set [5], the outcome was inactive.

A word on the clearance: it is the rate of elimination divided by the concentration. Low values mean inefficient removal, high ones efficient removal. As usually defined, the bioavailability is dose-corrected exposure relative to a reference, in per cent. A high value points to much systemic uptake. Take `COc1ccc2c(OC[C@H](O)CO)nc(C#N)c(-c3ccccc3)c2c1`: the pIC50 in [2] is 4.69; in data set [1] it was 6.80. Further, in [6], the result was Active. The Vd in data set [7] worked out at 1.7 L/kg. In [8], the clearance worked out at 13 mL/min/kg. Further, the bioavailability in [9] amounted to 67%.

For the compound `COc1ccc2c(=O)n(C[C@H](O)CO)c(C#N)c(-c3ccccc3)c2c1`, the result in [3] and in [10] was Active. In addition, in data set [11], the result was inactive.

On to `COc1ccc2c(NC[C@H](O)CO)nc(C#N)c(-c3ccccc3)c2c1`, for which the negative-log IC50 (pIC50) in data set [2] is 4.82. Further, the outcome in data set [6] and in data set [12] was Active.

Consider `COc1ccc2c(-n3cnc(C)c3)nc(C#N)c(-c3cccc(F)c3)c2c1`, for which, in data set [3], the result was Active. In [1], this compound had a pIC50 of 6.59.

Compound `COCCN(C)CCn1c(C#N)c(-c2cccc(F)c2)c2cc(OC)ccc2c1=O` showed a pIC50 in [1] of 6.10.

The compound `COc1ccc2c(=O)n(CCO)c(C#N)c(-c3cccc(F)c3)c2c1` showed a pIC50 in [1] of 6.16.

For the compound `COc1ccc2c(=O)n(CC(O)CO)c(C#N)c(-c3cccc(F)c3)c2c1` (centres undefined), the figures for the pIC50 in [2] and in data set [1] were 4.47 and 6.06, respectively.

`COc1ccc2c(=O)n(C)c(CN(C)C)c(-c3ccccc3)c2c1`: the pIC50 in data set [2] was 5.28; in [1], 6.72. The clearance in data set [8] amounted to 26 mL/min/kg. In data set [9], this compound yielded a bioavailability of 11%.

Regarding `COc1ccc2c(=O)n(CC(CO)NCc3cccnc3)c(C#N)c(-c3ccccc3)c2c1` (centres undefined), the results for the pIC50 in [2] and in data set [1] were 5.00 and 6.92, respectively.

The values above are taken from ChEMBL document CHEMBL1137352, “Design and synthesis of novel isoquinoline-3-nitriles as orally bioavailable Kv1.5 antagonists for the treatment of atrial fibrillation” (J Med Chem, 2006).
